Measurements from ChEMBL document CHEMBL1139744, “Rapid synthesis of 4-benzylidene and 4-[bis-(4-methoxyphenyl)-methylene-2-substituted phenyl-benzopyrans as potential selective estrogen receptor modulators (SERMs) using McMurry coupling reaction” (Bioorg Med Chem Lett, 2006).
The source made the active and inactive calls. The calls are words filed in the database; no cut-off is given here.

Assays:
[1] = tested on: Rattus norvegicus; assay: Agonist activity at ER receptor assessed as increase in uterine weight of Sprague-Dawley rat at 10 mg/kg/day, po relative to control; type: functional
Procedure, shortened: (§1)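 Immature female rats were dosed orally once daily on days 28–30 of age, with a vehicle-only control group. At autopsy on day 31, 24 h after the last dose, a vaginal smear was taken and the uterus was excised, blotted and weighed fresh. Agonism was judged by uterine weight gain, vaginal opening and cornification versus vehicle. Values are means ± SEM, n≥6 per group.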

[2] = tested on: Rattus norvegicus; assay: Antagonist activity at ER receptor assessed as inhibition of 17-alpha-ethynylestradiol-induced increase in uterine weight of Sprague-Dawley rat at 10 mg/kg/day, po; type: functional; settings: for inhibition in vivo at 10 mg/kg/day: Rattus norvegicus, Sprague-Dawley
Procedure, shortened: (§2)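 Oral dosing was given alongside 17α-ethynylestradiol (0.02 mg/kg) in rats, with vehicle and EE-alone groups. Fresh uterine weight was expressed as percent of the EE-alone group. Values are means ± SEM of at least six animals per group. Significance was tested against the corresponding EE-alone group (P<0.05, P<0.01).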

[3] = target: T1, Estrogen receptor (Rattus norvegicus) (UniProt P06211); assay: Displacement of [3H]estradiol from ER in rat uterus […] relative to estradiol
T1 sequence (whole entry): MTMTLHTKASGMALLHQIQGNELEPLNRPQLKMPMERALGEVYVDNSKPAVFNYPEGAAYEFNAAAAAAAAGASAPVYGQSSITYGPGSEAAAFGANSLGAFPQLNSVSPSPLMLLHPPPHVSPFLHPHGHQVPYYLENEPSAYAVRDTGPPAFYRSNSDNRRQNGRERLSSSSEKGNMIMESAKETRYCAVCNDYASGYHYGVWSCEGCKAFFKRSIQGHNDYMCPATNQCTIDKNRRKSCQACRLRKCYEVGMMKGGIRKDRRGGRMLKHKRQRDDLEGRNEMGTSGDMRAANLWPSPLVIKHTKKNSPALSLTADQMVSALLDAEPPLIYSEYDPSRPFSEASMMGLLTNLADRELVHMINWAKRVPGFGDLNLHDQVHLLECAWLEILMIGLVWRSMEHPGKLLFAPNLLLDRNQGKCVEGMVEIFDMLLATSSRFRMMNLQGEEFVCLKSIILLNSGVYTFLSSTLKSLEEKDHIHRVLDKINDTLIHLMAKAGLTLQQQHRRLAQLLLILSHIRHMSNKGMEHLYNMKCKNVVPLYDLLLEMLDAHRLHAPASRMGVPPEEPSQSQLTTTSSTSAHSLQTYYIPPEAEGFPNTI

[4] = tested on: Rattus norvegicus; assay: Agonist activity at ER receptor assessed as increase in uterine weight of Sprague-Dawley rat at 10 mg/kg/day, po; type: functional; procedure, shortened: as §1
[5] = tested on: MCF7; assay: Antiproliferative activity against MCF7 cells […] after 48 hrs; type: functional; settings: Homo sapiens; for IC50: MCF7, 48 h
Procedure, shortened: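 MCF-7 cells were trypsinized (0.05% trypsin–EDTA), plated at 10⁴ cells/well in MEM at pH 7.4, and left to attach for 24 h at 37 °C under CO₂. Compounds in ethanol/DMSO were added and incubated 48 h. Cells were fixed with cold 10% TCA for 1 h at 4 °C, stained with 0.4% SRB in 1% acetic acid for 30 min, and the stain was extracted with Tris base at pH 10.5. OD was read at 560 nm.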

[6] = tested on: Rattus norvegicus; assay: Antagonist activity at ER receptor assessed as inhibition of increase in uterine weight of Sprague-Dawley rat at 3 mg/kg/day, po relative to 17-alpha-ethynylestradiol; type: functional; parameters: scale not given: the % may be the effect or the level left; procedure, shortened: as §2
[7] = tested on: Rattus norvegicus; assay: Antagonist activity at ER receptor assessed as inhibition of 17-alpha-ethynylestradiol-induced increase in uterine weight of Sprague-Dawley rat at 3 mg/kg/day, po; type: functional; procedure, shortened: as §2
[8] = tested on: MCF7; assay: Antiproliferative activity against MCF7 cells at 3 mg/kg/day after 48 hrs; settings: Homo sapiens, MCF7, 48 h
[9] = tested on: Rattus norvegicus; assay: Agonist activity at ER receptor assessed as increase in uterine weight of Sprague-Dawley rat at 3 mg/kg/day, po relative to control; type: functional; procedure, shortened: as §1
[10] = tested on: Rattus norvegicus; assay: Agonist activity at ER receptor assessed as increase in uterine weight of Sprague-Dawley rat at 3 mg/kg/day, po; type: functional; procedure, shortened: as §1
[11] = tested on: Rattus norvegicus; assay: Agonist activity at ER receptor assessed as increase in uterine weight in Sprague-Dawley rat at 0.02 mg/kg/day, po; type: functional; procedure, shortened: as §1
[12] = tested on: Rattus norvegicus; assay: Agonist activity at ER receptor assessed as increase in uterine weight of Sprague-Dawley rat at 0.02 mg/kg/day, po relative to control; type: functional; procedure, shortened: as §1
[13] = tested on: Rattus norvegicus; assay: Antagonist activity at ER receptor assessed as increase in uterine weight in Sprague-Dawley rat at 0.02 mg/kg/day, po; type: functional
[14] = tested on: Rattus norvegicus; assay: Activity at ER receptor assessed as additive effect on 17-alpha-ethynylestradiol-induced increase in uterine weight of Sprague-Dawley rat at 10 mg/kg/day, po; type: functional; procedure, shortened: as §2
[15] = tested on: Rattus norvegicus; assay: Antagonist activity at ER receptor assessed as inhibition of increase in uterine weight of Sprague-Dawley rat at 10 mg/kg/day, po relative to 17-alpha-ethynylestradiol; type: functional; parameters: scale not given: the % may be the effect or the level left; procedure, shortened: as §2

RBA [3] [%] | IC50 [5] [µM] | SMILES | Activity [1] [%] | Activity [2] [mg] | inhibition in vivo at 10 mg/kg/day [2] [%] | Activity [4] [mg] | Activity [5] | other results
0.006 | 2 | COc1ccc(/C=C2\CC(c3ccc(OCCN(C)C)cc3)Oc3cc(OC)ccc32)cc1 (centres undefined) | 189 | 85.4 | 21 | 46.3 |  | 
< 0.001 | 6.68 | COc1ccc(C(=C2CC(c3ccc(OCCN4CCCCC4)cc3)Oc3cc(OC)ccc32)c2ccc(OC)cc2)cc1 (centres undefined) | 168 | 81.7 | 26 | 52.5 |  | 
0.095 | 4.39 | COc1ccc(/C=C2\CC(c3ccc(OCCN4CCCCC4)cc3)Oc3cc(OC)ccc32)cc1 (centres undefined) | 54 | 104.4 | 4 | 24.63 |  | 

Continued, molecule first:

SMILES | RBA [3] [%] | IC50 [5] [µM] | Activity [1] [%] | Activity [2] [mg] | inhibition in vivo at 10 mg/kg/day [2] [%] | Activity [4] [mg] | Activity [5] | other results
COc1ccc(/C=C2\CC(c3ccc(OCCN4CCCC4)cc3)Oc3cc(OC)ccc32)cc1 (centres undefined) | 0.095 | 7.39 | 147 | 92.3 | 15 | 39.57 |  | 
COc1ccc(C(=C2CC(c3ccc(OCCN(C)C)cc3)Oc3cc(OC)ccc32)c2ccc(OC)cc2)cc1 (centres undefined) | < 0.001 |  |  |  |  |  | inactive | 
CC/C(=C(\c1ccccc1)c1ccc(OCCN(C)C)cc1)c1ccccc1 [TAMOXIFEN] |  |  |  |  |  |  |  | Activity [6]: 49%; Activity [7]: 52.3 mg; inhibition in vivo at 3 mg/kg/day ([7]; Rattus norvegicus, Sprague-Dawley): 49%; IC50 [8]: 5.09 µM; Activity [9]: 155%; Activity [10]: 46.32 mg
C#C[C@]1(O)CC[C@H]2[C@@H]3CCc4cc(O)ccc4[C@H]3CC[C@@]21C [ETHINYL ESTRADIOL] |  |  |  |  |  |  |  | Activity [11]: 66.35 mg; Activity [12]: 464%; Activity [13]: 66.35 mg
COc1ccc(/C=C2\CC(c3ccc(O)cc3)Oc3cc(OC)ccc32)cc1 (centres undefined) | 0.013 | 8.77 | 24 | 88.33 |  | 17.33 |  | Activity [14]: 88.33 mg
COc1ccc2c(c1)OC(c1ccc(O)cc1)C/C2=C\c1ccc(OCc2ccccc2)cc1 (centres undefined) | 0.02 |  | 153 | 46.33 | 29 | 38.3 | inactive | Activity [15]: 29%
COc1ccc(C(=C2CC(c3ccc(O)cc3)Oc3cc(OC)ccc32)c2ccc(OC)cc2)cc1 (centres undefined) | 0.097 |  | 86 | 70.33 | 17 | 26 | inactive | 
